The whole screen tested about 370,000 compounds, of which about 2,000 (0.54%) were called active.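 How the source made its calls: active means inhibition exceeding the mean over every tested compound plus 3 SD (cut at about 30% in these data); inactive means the rest.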 Shown is part of a subset that was picked to be rich in actives.
The compounds below were run against (Lyso)-N-acylphosphatidylethanolamine lipase (Mus musculus) (UniProt Q8VD66) (assay: ABHD4 inhibitors, primary screen, biochemical, fluorescence polarization, mouse (AID 720543;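 further: 0% = plate median of compound wells and 100% = S159A mutant with DMSO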)). Settings: purified mABHD4, FP-Rh probe fluorescence polarization; at 8.92 µM; stronger effect = higher value.
Chain of (Lyso)-N-acylphosphatidylethanolamine lipase (Mus musculus) (Q8VD66 whole entry, looked up): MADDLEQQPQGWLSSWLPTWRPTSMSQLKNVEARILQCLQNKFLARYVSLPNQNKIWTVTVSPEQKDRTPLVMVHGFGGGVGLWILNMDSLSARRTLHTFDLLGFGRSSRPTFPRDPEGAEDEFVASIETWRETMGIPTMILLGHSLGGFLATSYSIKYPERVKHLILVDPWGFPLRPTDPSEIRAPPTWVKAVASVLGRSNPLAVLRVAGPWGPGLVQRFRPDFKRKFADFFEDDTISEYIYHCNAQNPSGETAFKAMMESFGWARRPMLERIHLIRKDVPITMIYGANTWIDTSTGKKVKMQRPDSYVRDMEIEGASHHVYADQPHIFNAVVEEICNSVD
Summary of the method: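 Material: mouse ABHD4 enzyme, wild type; Benchmarks: S159A mutant high control, sample median low control; Buffer or medium: HEPES pH 7.0, NaCl, Pluronic buffer; Signal: fluorescence polarization; Read-out: percent inhibition of probe binding, normalized to plate controls; Timing: pre-incubation 45 min, probe exposure 60 min, at 25 °C; Dosing: 8.92 µM, single dose.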
With `Cc1nn(C)cc1N1C(=O)c2cccc3c(N)ccc(c23)C1=O` the inhibition was 35.3% (active). `CC1CCCCC1NC(=O)CSc1nnc(-c2ccncc2)n1CCCN(C)C` (stereo not drawn) was tested, and the inhibition was 18.4% (inactive). `CCOC(=O)[C@]12CCC=C1N(Cc1ccccc1)C(=O)[C@H](CC(=O)N1CCCC1)C2` was tested, and the inhibition was -6.55% (inactive). With `CCCCCCCCNS(=O)(=O)/C=C/c1cc(C)ccc1CNC(=O)OC(C)(C)C` the inhibition was -4.09% (inactive). In the case of `CC(=O)c1ccc(S(=O)(=O)NCC2CCN(C(=O)C(=O)c3cccs3)CC2)cc1`, the inhibition is reported as -4.2% (inactive). `C#CCCN([C@H](C(=O)OC)C(C)C)S(=O)(=O)c1ccc(F)cc1Br` was tested, and the inhibition was -7.15% (inactive). `Cc1ccc(OCCOCCOc2ccc(Br)cc2/C=N\NC(=O)c2ccncc2)cc1` was tested, and the inhibition was -84.8% (inactive). In the case of `CCOC(=O)C1Nc2ccc(C(F)(F)F)cc2C2C=CCC12` (stereo not drawn), the inhibition is reported as 41.8% (active). `COc1ccc([C@H]2OC(=O)C[C@H]2C(=O)N2CCN(c3ccccc3F)CC2)cc1OC` was tested, and the inhibition was 0.9% (inactive). For `Nc1[nH]c(C(=O)c2ccccc2)c(-c2ccc(Br)cc2)c1C(=O)NC1CC1`, the inhibition was 1.95% (inactive). `O=C(NCC1COc2ccccc2O1)c1ccc(NC(=O)c2cc(F)ccc2F)cc1` (stereo not drawn) was tested, and the inhibition was 5.07% (inactive). `Clc1ccccc1CSc1nnc(-c2ccco2)c(-c2ccco2)n1` was tested, and the inhibition was 38.9% (active). For `C[C@H]1[C@H](NC(=O)c2cccc(N(C)C)c2)CC[C@@]23CCCN2C(=O)CCC[C@@H]13`, the inhibition was 4.02% (inactive). With `Oc1c(Cl)cc(Cl)c(Cl)c1Cc1c(O)c(Cl)cc(Cl)c1Cl` the inhibition was -117% (inactive). For `OCCNc1nc(Nc2ccc(Cl)c(Cl)c2)nc2ccccc12`, the inhibition was 39.5% (active). `Cc1cc(C(=O)COc2ccccc2[N+](=O)[O-])c(C)n1-c1cccc(S(=O)(=O)N2CCOCC2)c1` was tested, and the inhibition was -5.94% (inactive). `N#C/C(=C\c1ccc(O)c(O)c1)C(=O)NCc1ccccc1` was tested, and the inhibition was 47% (active). `O=C(OCc1ccccc1)N1CCC2CC1c1cc(N3CCN(S(=O)(=O)c4cc(Cl)cc(Cl)c4)CC3)ccc12` (stereo not drawn) was tested, and the inhibition was 2.29% (inactive). With `Cc1ccccc1CN1CCCCC(NC(=O)Nc2ccccc2F)C1=O` (stereo not drawn) the inhibition was 3.77% (inactive). With `COC(=O)C(C)N(C#N)c1nc(C)nc(C)n1` (stereo not drawn) the inhibition was -1.89% (inactive). With `CC(C)c1ccc(NC(=S)NC2CC3C=CC2C3)cc1` (stereo not drawn) the inhibition was -0.07% (inactive). With `O=C(OCc1ccccc1F)c1ccc2c(c1)OCCO2` the inhibition was 1.07% (inactive). `O=C(N/N=C/c1ccc(O)c(O)c1)C1c2ccccc2Oc2ccccc21` was tested, and the inhibition was 26.1% (inactive).

From PubChem BioAssay AID720543 (The Scripps Research Institute Molecular Screening Center, 2013)
